In ChEMBL document CHEMBL4808188, “Development of BET inhibitors as potential treatments for cancer: A search for structural diversity” (Bioorg Med Chem Lett, 2021):
pIC50: −log10 of the molar value. In brackets after ≈: the same amount, converted by molar mass.

Tested on: not listed separately
Assay: Antitumor activity against human JJN-3R cells xenografted in mouse assessed as tumor growth inhibition at 1 mg/kg, po qd administered for 7 days beginning 8 days after tumor-cell implantation
Type: functional
Conditions: 168 h, time 7 day, read-out: TGI
Outline: (§1)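 JJN3R multiple myeloma xenograft in mice. Oral dosing once daily for 7 days began 8 days after tumor-cell implantation, on established tumors. Read-out was % tumor growth inhibition, and the minimum efficacious dose was identified.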

SMILES	inhibition in vivo at 1 mg/kg
[2H]C([2H])([2H])c1nnn(C)c1-c1cnc2c3ccc(C(C)(C)O)c(F)c3n([C@H](c3ncccc3F)C3CCOCC3)c2c1	91%

Biological target: T1, Bromodomain-containing protein 4 (Homo sapiens, UniProt O60885)
Assay: Inhibition of BRD4 (unknown origin) assessed as reduction in c-Myc expression
Conditions: not given
Outline: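 Functional c-Myc assay with MYC expression as the read-out; IC50 in nM, reported as mean ± SEM.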

SMILES	pIC50
[2H]C([2H])([2H])c1nnn(C)c1-c1cnc2c3ccc(C(C)(C)O)cc3n([C@H](c3ncccc3F)C3CCOCC3)c2c1	9.00
[2H]C([2H])([2H])c1nnn(C)c1-c1cnc2c3ccc(C(C)(C)O)c(F)c3n([C@H](c3ncccc3F)C3CCOCC3)c2c1	9.05
[2H]C([2H])([2H])c1nnn(C)c1-c1cnc2c3ccc(C(C)(C)O)cc3n([C@H](c3ccc(Cl)cn3)C3CCOCC3)c2c1	8.92
Cc1cc([C@H](C2CCOCC2)n2c3cc(C(C)(C)O)ccc3c3ncc(-c4c(C)nnn4C)cc32)n(C)n1	8.15
[2H]C([2H])([2H])c1nnn(C)c1-c1cnc2c3ccc(C(C)(C)O)cc3n([C@H](c3cc(C)on3)C3CCOCC3)c2c1	8.68

Tested on: not listed separately
Assay: Metabolic stability in monkey liver microsomes assessed as half life measured upto 120 mins
Type: ADME, Macaca mulatta, Microsome
Conditions: rhesus monkey

SMILES	half-life
[2H]C([2H])([2H])c1nnn(C)c1-c1cnc2c3ccc(C(C)(C)O)cc3n([C@H](c3ncccc3F)C3CCOCC3)c2c1	22 min
[2H]C([2H])([2H])c1nnn(C)c1-c1cnc2c3ccc(C(C)(C)O)c(F)c3n([C@H](c3ncccc3F)C3CCOCC3)c2c1	22 min
[2H]C([2H])([2H])c1nnn(C)c1-c1cnc2c3ccc(C(C)(C)O)cc3n([C@H](c3ccc(Cl)cn3)C3CCOCC3)c2c1	37 min
Cc1cc([C@H](C2CCOCC2)n2c3cc(C(C)(C)O)ccc3c3ncc(-c4c(C)nnn4C)cc32)n(C)n1	36 min
[2H]C([2H])([2H])c1nnn(C)c1-c1cnc2c3ccc(C(C)(C)O)cc3n([C@H](c3cc(C)on3)C3CCOCC3)c2c1	37 min

Tested on: not listed separately
Assay: Solubility of the compound in phosphate buffer at pH 6.5
Type: physicochemical
Conditions: not given
Outline: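 Solubility measured in 50 mM phosphate buffer at pH 6.5; reported in µg/mL.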

SMILES	solubility
[2H]C([2H])([2H])c1nnn(C)c1-c1cnc2c3ccc(C(C)(C)O)c(F)c3n([C@H](c3ncccc3F)C3CCOCC3)c2c1	91 µg/mL (≈ 170 µM)

Tested on: not listed separately
Assay: Protein binding in human serum assessed as free fraction
Type: ADME, cell-free
Conditions: not given

SMILES	fraction unbound
[2H]C([2H])([2H])c1nnn(C)c1-c1cnc2c3ccc(C(C)(C)O)cc3n([C@H](c3ncccc3F)C3CCOCC3)c2c1	0.04
[2H]C([2H])([2H])c1nnn(C)c1-c1cnc2c3ccc(C(C)(C)O)c(F)c3n([C@H](c3ncccc3F)C3CCOCC3)c2c1	0.06
[2H]C([2H])([2H])c1nnn(C)c1-c1cnc2c3ccc(C(C)(C)O)cc3n([C@H](c3ccc(Cl)cn3)C3CCOCC3)c2c1	0.06
[2H]C([2H])([2H])c1nnn(C)c1-c1cnc2c3ccc(C(C)(C)O)cc3n([C@H](c3cc(C)on3)C3CCOCC3)c2c1	0.14

Tested on: not listed separately
Assay: Antitumor activity against human JJN-3R cells xenografted in po dosed mouse assessed as tumor growth inhibition administered qd for 7 days beginning 8 days after tumor-cell implantation
Type: functional
Conditions: 168 h, time 7 day, read-out: MED
Outline: as §1

SMILES	minimal effective dose
[2H]C([2H])([2H])c1nnn(C)c1-c1cnc2c3ccc(C(C)(C)O)c(F)c3n([C@H](c3ncccc3F)C3CCOCC3)c2c1	1 mg/kg

Tested on: not listed separately
Assay: Metabolic stability in human liver microsomes assessed as half life measured upto 120 mins
Type: ADME, Microsome
Conditions: not given

SMILES	half-life
[2H]C([2H])([2H])c1nnn(C)c1-c1cnc2c3ccc(C(C)(C)O)cc3n([C@H](c3ncccc3F)C3CCOCC3)c2c1	79 min
[2H]C([2H])([2H])c1nnn(C)c1-c1cnc2c3ccc(C(C)(C)O)c(F)c3n([C@H](c3ncccc3F)C3CCOCC3)c2c1	75 min
[2H]C([2H])([2H])c1nnn(C)c1-c1cnc2c3ccc(C(C)(C)O)cc3n([C@H](c3ccc(Cl)cn3)C3CCOCC3)c2c1	55 min
Cc1cc([C@H](C2CCOCC2)n2c3cc(C(C)(C)O)ccc3c3ncc(-c4c(C)nnn4C)cc32)n(C)n1	83 min
[2H]C([2H])([2H])c1nnn(C)c1-c1cnc2c3ccc(C(C)(C)O)cc3n([C@H](c3cc(C)on3)C3CCOCC3)c2c1	64 min

Tested on: not listed separately
Assay: Antitumor activity against human JJN-3R cells xenografted in mouse assessed as tumor growth inhibition at 4 mg/kg, po qd administered for 7 days beginning 8 days after tumor-cell implantation
Type: functional
Conditions: 168 h, time 7 day, read-out: TGI
Outline: as §1

SMILES	inhibition in vivo at 4 mg/kg
[2H]C([2H])([2H])c1nnn(C)c1-c1cnc2c3ccc(C(C)(C)O)cc3n([C@H](c3ccc(Cl)cn3)C3CCOCC3)c2c1	76%

Tested on: not listed separately
Assay: Metabolic stability in rat liver microsomes assessed as half life measured upto 120 mins
Type: ADME, Microsome
Conditions: not given

SMILES	half-life
[2H]C([2H])([2H])c1nnn(C)c1-c1cnc2c3ccc(C(C)(C)O)cc3n([C@H](c3ncccc3F)C3CCOCC3)c2c1	48 min
[2H]C([2H])([2H])c1nnn(C)c1-c1cnc2c3ccc(C(C)(C)O)c(F)c3n([C@H](c3ncccc3F)C3CCOCC3)c2c1	47 min
[2H]C([2H])([2H])c1nnn(C)c1-c1cnc2c3ccc(C(C)(C)O)cc3n([C@H](c3ccc(Cl)cn3)C3CCOCC3)c2c1	62 min
Cc1cc([C@H](C2CCOCC2)n2c3cc(C(C)(C)O)ccc3c3ncc(-c4c(C)nnn4C)cc32)n(C)n1	59 min
[2H]C([2H])([2H])c1nnn(C)c1-c1cnc2c3ccc(C(C)(C)O)cc3n([C@H](c3cc(C)on3)C3CCOCC3)c2c1	33 min

Tested on: not listed separately
Assay: Metabolic stability in dog liver microsomes assessed as half life measured upto 120 mins
Type: ADME, Canis lupus familiaris, Microsome
Conditions: liver microsomes

SMILES	half-life
[2H]C([2H])([2H])c1nnn(C)c1-c1cnc2c3ccc(C(C)(C)O)cc3n([C@H](c3ncccc3F)C3CCOCC3)c2c1	36 min
[2H]C([2H])([2H])c1nnn(C)c1-c1cnc2c3ccc(C(C)(C)O)c(F)c3n([C@H](c3ncccc3F)C3CCOCC3)c2c1	37 min
[2H]C([2H])([2H])c1nnn(C)c1-c1cnc2c3ccc(C(C)(C)O)cc3n([C@H](c3ccc(Cl)cn3)C3CCOCC3)c2c1	61 min
Cc1cc([C@H](C2CCOCC2)n2c3cc(C(C)(C)O)ccc3c3ncc(-c4c(C)nnn4C)cc32)n(C)n1	52 min
[2H]C([2H])([2H])c1nnn(C)c1-c1cnc2c3ccc(C(C)(C)O)cc3n([C@H](c3cc(C)on3)C3CCOCC3)c2c1	75 min

Tested on: not listed separately
Assay: Permeability of the compound at pH 7.4 by PAMPA
Type: ADME
Conditions: read-out: permeability
Outline: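 PAMPA run at pH 7.4; permeability reported in nm/sec.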

SMILES	Papp
[2H]C([2H])([2H])c1nnn(C)c1-c1cnc2c3ccc(C(C)(C)O)cc3n([C@H](c3ncccc3F)C3CCOCC3)c2c1	27 ×10⁻⁶ cm/s
[2H]C([2H])([2H])c1nnn(C)c1-c1cnc2c3ccc(C(C)(C)O)c(F)c3n([C@H](c3ncccc3F)C3CCOCC3)c2c1	42 ×10⁻⁶ cm/s
[2H]C([2H])([2H])c1nnn(C)c1-c1cnc2c3ccc(C(C)(C)O)cc3n([C@H](c3ccc(Cl)cn3)C3CCOCC3)c2c1	61 ×10⁻⁶ cm/s
Cc1cc([C@H](C2CCOCC2)n2c3cc(C(C)(C)O)ccc3c3ncc(-c4c(C)nnn4C)cc32)n(C)n1	15 ×10⁻⁶ cm/s
[2H]C([2H])([2H])c1nnn(C)c1-c1cnc2c3ccc(C(C)(C)O)cc3n([C@H](c3cc(C)on3)C3CCOCC3)c2c1	26 ×10⁻⁶ cm/s

Tested on: not listed separately
Assay: Metabolic stability in mouse liver microsomes assessed as half life measured upto 120 mins
Type: ADME, Microsome
Conditions: not given

SMILES	half-life
[2H]C([2H])([2H])c1nnn(C)c1-c1cnc2c3ccc(C(C)(C)O)cc3n([C@H](c3ncccc3F)C3CCOCC3)c2c1	24 min
[2H]C([2H])([2H])c1nnn(C)c1-c1cnc2c3ccc(C(C)(C)O)c(F)c3n([C@H](c3ncccc3F)C3CCOCC3)c2c1	16 min
[2H]C([2H])([2H])c1nnn(C)c1-c1cnc2c3ccc(C(C)(C)O)cc3n([C@H](c3ccc(Cl)cn3)C3CCOCC3)c2c1	35 min
Cc1cc([C@H](C2CCOCC2)n2c3cc(C(C)(C)O)ccc3c3ncc(-c4c(C)nnn4C)cc32)n(C)n1	50 min
[2H]C([2H])([2H])c1nnn(C)c1-c1cnc2c3ccc(C(C)(C)O)cc3n([C@H](c3cc(C)on3)C3CCOCC3)c2c1	30 min

Biological target: T1, Bromodomain-containing protein 4
Assay: Inhibition of BRD4 (unknown origin)
Conditions: not given
Outline: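 BRD4 binding assay; IC50 in nM, reported as mean ± SEM.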

SMILES	pIC50
[2H]C([2H])([2H])c1nnn(C)c1-c1cnc2c3ccc(C(C)(C)O)cc3n([C@H](c3ncccc3F)C3CCOCC3)c2c1	9.05
[2H]C([2H])([2H])c1nnn(C)c1-c1cnc2c3ccc(C(C)(C)O)c(F)c3n([C@H](c3ncccc3F)C3CCOCC3)c2c1	9.22
[2H]C([2H])([2H])c1nnn(C)c1-c1cnc2c3ccc(C(C)(C)O)cc3n([C@H](c3ccc(Cl)cn3)C3CCOCC3)c2c1	9.00
Cc1cc([C@H](C2CCOCC2)n2c3cc(C(C)(C)O)ccc3c3ncc(-c4c(C)nnn4C)cc32)n(C)n1	8.64
[2H]C([2H])([2H])c1nnn(C)c1-c1cnc2c3ccc(C(C)(C)O)cc3n([C@H](c3cc(C)on3)C3CCOCC3)c2c1	8.92

Tested on: not listed separately
Assay: AUC (0 to 24 hrs) in mouse at 3 mg/kg, po measured for 24 hrs
Type: ADME, organism-based
Parameters: route oral, time 24 hrs, dose 3 mg/kg
Conditions: in vivo

SMILES	AUC(0-t) at 24 h
[2H]C([2H])([2H])c1nnn(C)c1-c1cnc2c3ccc(C(C)(C)O)c(F)c3n([C@H](c3ncccc3F)C3CCOCC3)c2c1	10.9 µM·h

Tested on: not listed separately
Assay: Antiproliferative activity against Velcade-resistant human JJN-3R cells assessed as reduction in cell viability
Type: functional, cell-based
Conditions: not given
Outline: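 Multiple myeloma cell proliferation assay in the Velcade-resistant JJN3R line; IC50 taken from proliferation.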

SMILES	pIC50
[2H]C([2H])([2H])c1nnn(C)c1-c1cnc2c3ccc(C(C)(C)O)cc3n([C@H](c3ncccc3F)C3CCOCC3)c2c1	8.44
[2H]C([2H])([2H])c1nnn(C)c1-c1cnc2c3ccc(C(C)(C)O)c(F)c3n([C@H](c3ncccc3F)C3CCOCC3)c2c1	8.77
[2H]C([2H])([2H])c1nnn(C)c1-c1cnc2c3ccc(C(C)(C)O)cc3n([C@H](c3ccc(Cl)cn3)C3CCOCC3)c2c1	8.32
Cc1cc([C@H](C2CCOCC2)n2c3cc(C(C)(C)O)ccc3c3ncc(-c4c(C)nnn4C)cc32)n(C)n1	7.26
[2H]C([2H])([2H])c1nnn(C)c1-c1cnc2c3ccc(C(C)(C)O)cc3n([C@H](c3cc(C)on3)C3CCOCC3)c2c1	8.00
